Series [1] addresses T1, Free fatty acid receptor 1 (Homo sapiens, UniProt O14842). The series can be described thus: Agonist activity at human GPR40 expressed in CHO cells assessed as increase in intracellular calcium flux by Fluo-8 dye based FLIPR assay. Type of series: functional, cell-based. Summed up:
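Stable CHO-GPR40 line (human receptor), seeded at 12,500 cells/well 24 h before assay. Cells were loaded 1 h with Fluo-8 calcium dye and read on FLIPR Tetra. Agonist response was taken as the maximum fluorescence change over baseline. Dose-response testing gave EC50 from fitted concentration-response curves, with GW9508 run alongside as positive control.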
A general note: Calcium assays in cells follow changes in intracellular calcium, usually with a dye or a luminescent sensor.

Series [2] has as its target T1, Free fatty acid receptor 1. The series can be described thus: Agonist activity at human GPR40 expressed in CHO cells assessed as increase in intracellular calcium flux at 5 uM by Fluo-8 dye based FLIPR assay relative to GW9508. The class given is functional, cell-based.
Series [3] concerns the target T2, Free fatty acid receptor 3 (Homo sapiens, UniProt O14843).
T2 sequence (O14843 whole entry): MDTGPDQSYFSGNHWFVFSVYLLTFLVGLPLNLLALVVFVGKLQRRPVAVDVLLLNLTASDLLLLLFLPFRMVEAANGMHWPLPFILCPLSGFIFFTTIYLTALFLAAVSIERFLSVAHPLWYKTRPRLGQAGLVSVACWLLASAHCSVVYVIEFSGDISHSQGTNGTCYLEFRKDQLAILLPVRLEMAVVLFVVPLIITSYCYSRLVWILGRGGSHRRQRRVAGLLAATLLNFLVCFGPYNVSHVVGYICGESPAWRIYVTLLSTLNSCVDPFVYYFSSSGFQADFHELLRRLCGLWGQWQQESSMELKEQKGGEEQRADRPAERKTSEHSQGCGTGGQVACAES
The series can be described thus: Agonist activity at human FFA3 receptor expressed in CHO cells assessed as increase in intracellular calcium flux by Fluo-8 dye based FLIPR assay. Type of series: functional, cell-based. In outline: (§1)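 Separate CHO lines stably expressing GPR41, GPR43 or GPR120 (from ECACC) were used for specificity screening in the same format as the FFA1 assay. Cells were plated at 12,500/well 24 h ahead, loaded 1 h with Fluo-8 calcium dye, and read on a FLIPR Tetra. Response was taken as the maximum fluorescence change over baseline.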

Series [4] has as its target T3, Free fatty acid receptor 2 (Homo sapiens, UniProt O15552).
T3 sequence (O15552 whole entry): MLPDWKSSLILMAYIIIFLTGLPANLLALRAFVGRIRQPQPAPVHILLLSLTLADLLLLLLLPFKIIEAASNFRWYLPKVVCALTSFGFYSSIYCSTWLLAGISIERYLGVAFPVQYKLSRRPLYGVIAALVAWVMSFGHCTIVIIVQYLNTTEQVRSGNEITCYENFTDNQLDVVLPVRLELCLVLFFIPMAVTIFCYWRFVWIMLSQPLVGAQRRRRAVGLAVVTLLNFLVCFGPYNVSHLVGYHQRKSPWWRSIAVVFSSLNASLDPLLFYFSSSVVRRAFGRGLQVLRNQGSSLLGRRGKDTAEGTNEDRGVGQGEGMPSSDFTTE
The series can be described thus: Agonist activity at human FFA2 receptor expressed in CHO cells assessed as increase in intracellular calcium flux by Fluo-8 dye based FLIPR assay. Type of series: functional, cell-based. In outline:
as §1

Series [5] has as its target T4, Free fatty acid receptor 4 (Homo sapiens, UniProt Q5NUL3).
T4 sequence (Q5NUL3 whole entry): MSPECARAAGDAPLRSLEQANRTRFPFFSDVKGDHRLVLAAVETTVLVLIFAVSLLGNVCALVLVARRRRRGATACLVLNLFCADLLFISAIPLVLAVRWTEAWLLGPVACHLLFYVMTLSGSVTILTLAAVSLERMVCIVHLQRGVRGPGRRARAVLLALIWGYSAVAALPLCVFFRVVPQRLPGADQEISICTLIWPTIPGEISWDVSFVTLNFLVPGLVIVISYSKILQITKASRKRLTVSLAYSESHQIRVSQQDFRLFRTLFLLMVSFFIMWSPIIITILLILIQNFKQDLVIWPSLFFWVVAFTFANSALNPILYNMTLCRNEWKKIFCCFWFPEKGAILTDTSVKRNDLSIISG
Put plainly: Agonist activity at human GPR120 expressed in CHO cells assessed as increase in intracellular calcium flux by Fluo-8 dye based FLIPR assay. The class given is functional, cell-based. In outline: as §1

Series [6] is described as follows: Kinetic aqueous solubility of the compound in PBS buffer […] at pH 7.4 by UV-Visible spectrophotometric analysis. The note with it: read-out: Kinetic_solubility. The class given is physicochemical. In outline:
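Kinetic solubility: a 40 mM DMSO stock was diluted to a nominal 800 μM in duplicate in PBS (138 mM NaCl, 2.7 mM KCl, 10 mM K-phosphate, pH 7.4, 2% final DMSO). Samples were shaken 2 h at 25°C and then filtered. Filtrates were diluted 2-fold in methanol and quantified by UV scan (200-550 nm) against 0, 200 and 400 μM calibrants in 50% methanol/PBS. Values average n = 4.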

The nature of series [7]: Half life in Balb/c mouse liver microsomes at 2 uM in presence of NADPH by HPLC-MS analysis. Type of series: ADME, microsome. Summed up:
(§2)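 Microsomes from pooled (50) perfused livers of male BALB/c mice, 0.42 mg protein/mL, in 100 mM K-phosphate pH 7.4 with MgCl2 3.3 mM, NADPH 3 mM, G6P 5.3 mM and G6PDH 0.67 U/ml. Compound was 2 μM (1.6% solvent) at 37°C, sampled at five points over 40 min in duplicate. Reactions were quenched with acetonitrile and analysed by HPLC-MS/MS. kel came from ln(AUC) vs time, T1/2 = 0.693/kel, and CLint was scaled per mg microsomes.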

Series [8] can be described thus: Intrinsic clearance in Balb/c mouse liver microsomes at 2 uM in presence of NADPH by HPLC-MS analysis. Type of series: ADME, microsome. In outline:
as §2
In general terms: Microsomes from liver hold many membrane-bound enzymes, among them those of drug oxidation.

The nature of series [9]: Apparent permeability from apical to basolateral direction in human Caco2 cells at 10 uM after 2 hrs by HPLC-MS analysis. The note with it: Caco-2. Type of series: ADME, cell-based. Summed up:
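Caco-2 cells were grown to 70–80% confluence, then seeded at 1x10⁵ cells/well on 24-well semipermeable inserts and washed twice with PBS. Compound was 10 μM in HBSS with 5,6 mM glucose and 10 mM HEPES, pH 7.4, applied apically in duplicate for 2 h at 37 °C. Receiver concentrations were measured by HPLC-MS, and Papp was computed from acceptor volume, insert area, time and acceptor/initial donor concentration.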
(Passage across Caco-2 layers is used to estimate intestinal permeability.)

SMILES strings stand for the structures.

T1 sequence (O14842 whole entry): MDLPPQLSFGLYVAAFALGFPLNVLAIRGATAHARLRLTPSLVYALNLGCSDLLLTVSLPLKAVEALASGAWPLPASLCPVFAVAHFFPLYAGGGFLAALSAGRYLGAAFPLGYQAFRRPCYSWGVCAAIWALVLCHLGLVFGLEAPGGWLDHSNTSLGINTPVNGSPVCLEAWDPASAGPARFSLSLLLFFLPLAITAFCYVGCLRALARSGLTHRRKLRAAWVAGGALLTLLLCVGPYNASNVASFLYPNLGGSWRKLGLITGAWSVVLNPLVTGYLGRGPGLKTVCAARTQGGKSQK

Broadly, the EC50 is the concentration giving half of the maximal effect. Consider `O=C(O)CCc1ccc(OCc2ccc(CN3CCC4(CC3)CC(CCOc3ncnc5c3CCC5)CCO4)cc2)cc1` (stereo not given), for which the EC50 in series [1] was 1260 nM. The %max in series [2] was determined as 78.4%.
The matching figures for `Cc1ccnc(OCCC2CCOC3(CCN(Cc4ccc(COc5ccc(CCC(=O)O)cc5)cc4)CC3)C2)c1` (stereo not given): 1110 nM and 110%.
By half-life is commonly meant the time in which the quantity being followed falls by half. One may read the Papp A→B as the apparent permeability from the apical to the basolateral side of a cell layer. For the molecule `Cc1cccc(OCCC2CCOC3(CCN(Cc4ccc(COc5ccc(CCC(=O)O)cc5)cc4)CC3)C2)n1.Cl.Cl` (stereo not given), the concentration for a half-maximal effect (EC50) in [1] was 260 nM; in [3], greater than 10000 nM; in series [4], greater than 10000 nM; in [5] it was greater than 10000 nM. Besides, the %max in series [2] is 100%. Moreover, the solubility kinetic in series [6] was 228 µM. The half-life at 2 µM in [7] is 22.9 min. For the same molecule, in [8], the CL int at 2 µM is 72.8 µL/min/mg. The Papp A→B at 2 h, 10 µM in [9] stood at 7.3 ×10⁻⁶ cm/s.
Take `O=C(O)CCc1ccc(OCc2ccc(CN3CCC4(CC3)CC(CCOc3ccc(C(F)(F)F)cn3)CCO4)cc2)cc1` (stereo not given): the half-maximal effective concentration (EC50) in series [1] worked out at 33500 nM. The %max in series [2] was found to be 79.2%.
The matching figures for `O=C(O)CCc1ccc(OCc2ccc(CN3CCC4(CC3)CC(CCOc3cnccn3)CCO4)cc2)cc1` (stereo not given): 1480 nM and 83.5%.
As for `O=C(O)CCc1ccc(OCc2ccc(CN3CCC4(CCCCO4)CC3)cc2)cc1`, the EC50 in series [1] is greater than 20000 nM.
Take `O=C(O)CCc1ccc(OCc2ccc(CN3CCC4(CC3)CC(CCOc3cccnc3)CCO4)cc2)cc1` (stereo not given): the EC50 in [1] came out at 2560 nM. Also, the %max in series [2] was 61.7%.
The matching figures for `Cc1nccnc1OCCC1CCOC2(CCN(Cc3ccc(COc4ccc(CCC(=O)O)cc4)cc3)CC2)C1` (stereo not given): 1270 nM and 105%.
The matching figures for `O=C(O)CCc1ccc(OCc2ccc(CN3CCC4(CC3)CC(CCOc3ccc5ccccc5n3)CCO4)cc2)cc1` (stereo not given): 2360 nM and 83.4%.
The matching figures for `O=C(O)CCc1ccc(OCc2ccc(CN3CCC4(CC3)CC(CCOc3ccc(F)cc3)CCO4)cc2)cc1` (stereo not given): 2060 nM and 55%.
On to `Cc1cnc(C)c(OCCC2CCOC3(CCN(Cc4ccc(COc5ccc(CCC(=O)O)cc5)cc4)CC3)C2)n1` (stereo not given), for which the EC50 in series [1] amounted to 1140 nM. Moreover, the %max in series [2] worked out at 80.2%.
As to `O=C(O)CCc1ccc(OCc2ccc(CN3CCC4(CC3)CC(CCOc3ncccn3)CCO4)cc2)cc1` (stereo not given), in series [1], the EC50 was 3870 nM. In [2], the %max worked out at 54.5%.
As for `O=C(O)CCc1ccc(OCc2ccc(CN3CCC4(CC3)CC(Oc3ccccn3)CCO4)cc2)cc1` (stereo not given), the EC50 in series [1] stood at 900 nM.
Consider `O=C(O)CCc1ccc(OCc2ccc(CN3CCC4(CC3)CC(CCOc3nc(C5CC5)nc5c3CCC5)CCO4)cc2)cc1` (stereo not given), for which the EC50 in series [1] was found to be 1210 nM. Further, the %max in [2] was 60.5%.
As to `O=C(O)CCc1ccc(OCc2ccc(CN3CCC4(CC3)CC(CCOc3ccncc3)CCO4)cc2)cc1` (stereo not given), the EC50 in series [1] worked out at 6100 nM. Moreover, in series [2], the %max was determined as 48.5%.

Values taken from ChEMBL document CHEMBL3992530, “Polar aromatic periphery increases agonist potency of spirocyclic free fatty acid receptor (GPR40) agonists inspired by LY2881835” (Eur J Med Chem, 2017).
